Test results as given in publication PMC3517057 (ChemMedChem, 2012).
Values belong to the compound of their own block, whether it stands above or below them.

Key:
mGlu5 [1] = target: T1, mGlu5 (Rattus norvegicus, UniProt P31424); assay: mGlu5 calcium mobilization assay; assay type: cell-based
[2] = Metabolic stability in human liver microsomes; assay type: in vitro ADME; conditions: 1 µM, 15 min, 37 °C, NADPH
Method in brief: (§1)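 Test compound at 1 µM was incubated with human or mouse liver microsomes in phosphate buffer with NADPH cofactor, for 15 min at 37 °C with shaking.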

adenosine A3 receptor = target: T2, adenosine A3 receptor (Homo sapiens, UniProt P0DMS8); assay: Ricerca LeadProfilingScreen radioligand binding, adenosine A3 receptor; conditions: 10 µM
T2 sequence (P0DMS8 1-318): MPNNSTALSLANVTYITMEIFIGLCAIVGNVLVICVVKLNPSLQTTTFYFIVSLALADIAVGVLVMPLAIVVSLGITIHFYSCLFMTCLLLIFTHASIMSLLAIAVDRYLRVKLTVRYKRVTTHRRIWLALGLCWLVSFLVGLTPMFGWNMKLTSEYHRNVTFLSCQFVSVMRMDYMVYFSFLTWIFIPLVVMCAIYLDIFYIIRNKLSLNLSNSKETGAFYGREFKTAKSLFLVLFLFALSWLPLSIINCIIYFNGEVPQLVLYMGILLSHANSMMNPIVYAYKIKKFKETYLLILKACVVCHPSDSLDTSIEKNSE
Method in brief: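 The test compound was run at 10 µM in a commercial profiling panel of radioligand binding assays covering 68 primary molecular targets, including GPCRs, kinases and ion channels.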

mGlu5 [3] = target: T1, mGlu5; assay: Effect on glutamate CRC in rat cortical astrocytes; assay type: cell-based; conditions: 300 nM, 1 µM, 30 µM 18k
[4] = Protein binding in mouse plasma; assay type: in vitro ADME; conditions: rapid equilibrium dialysis
[5] = Metabolic stability in mouse liver microsomes; assay type: in vitro ADME; conditions: 1 µM, 15 min, 37 °C, NADPH
Method in brief: as §1

mice [6] = assay: Marble burying model of anxiety; assay type: in vivo; conditions: for Inhibition of marble burying: 15 minute pretreatment; for Sedation: marble burying study, i.p., all dosing groups
Method in brief: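 Mice were scored for burying glass marbles in deep bedding. Test compound or the MTEP positive control (15 mg/kg) was given i.p. in 10% tween 80 vehicle 15 min before testing. Testing ran from 15 to 45 min post dose, with n=12 per dosing group. Significance was P < 0.05 vs vehicle by Dunnett's test.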

C57Bl/6J mice [7] = assay: Operant sensation seeking; assay type: in vivo
[8] = Plasma and brain exposure after intraperitoneal dosing in mice; assay type: in vivo, male CD-1 mice; conditions: 10 mg/kg i.p.
Method in brief: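 Male CD-1 mice received 10 mg/kg i.p. as a microsuspension in 10% tween 80, with two mice per time point. Brain and plasma were sampled at 0.5, 1, 3 and 6 h post dose.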

rat mGlu5 = rat mGlu5 (Rattus norvegicus, UniProt P31424); assay: Glutamate-induced ERK1/2 phosphorylation in HEK293 cells expressing rat mGlu5; assay type: cell-based; conditions: 10 nM to 1 µM 18k
[9] = Exposure following oral dosing in mice; assay type: in vivo
[10] = Binding to mouse brain homogenates; assay type: in vitro ADME; conditions: rapid equilibrium dialysis
[11] = system: 68 primary molecular targets (GPCRs, kinases, ion channels); assay: Ricerca LeadProfilingScreen radioligand binding panel; conditions: 10 µM
mGlu1–4 and mGlu6–8 = assay: Selectivity against other mGlu receptors; assay type: cell-based; conditions: 10 µM
mice [12] = conditions: cited from earlier work
C57Bl/6J mice [13] = conditions: low doses; cited from earlier work
[14] = mGlu5 calcium mobilization, average of at least three determinations

T1 sequence (P31424 21-1203): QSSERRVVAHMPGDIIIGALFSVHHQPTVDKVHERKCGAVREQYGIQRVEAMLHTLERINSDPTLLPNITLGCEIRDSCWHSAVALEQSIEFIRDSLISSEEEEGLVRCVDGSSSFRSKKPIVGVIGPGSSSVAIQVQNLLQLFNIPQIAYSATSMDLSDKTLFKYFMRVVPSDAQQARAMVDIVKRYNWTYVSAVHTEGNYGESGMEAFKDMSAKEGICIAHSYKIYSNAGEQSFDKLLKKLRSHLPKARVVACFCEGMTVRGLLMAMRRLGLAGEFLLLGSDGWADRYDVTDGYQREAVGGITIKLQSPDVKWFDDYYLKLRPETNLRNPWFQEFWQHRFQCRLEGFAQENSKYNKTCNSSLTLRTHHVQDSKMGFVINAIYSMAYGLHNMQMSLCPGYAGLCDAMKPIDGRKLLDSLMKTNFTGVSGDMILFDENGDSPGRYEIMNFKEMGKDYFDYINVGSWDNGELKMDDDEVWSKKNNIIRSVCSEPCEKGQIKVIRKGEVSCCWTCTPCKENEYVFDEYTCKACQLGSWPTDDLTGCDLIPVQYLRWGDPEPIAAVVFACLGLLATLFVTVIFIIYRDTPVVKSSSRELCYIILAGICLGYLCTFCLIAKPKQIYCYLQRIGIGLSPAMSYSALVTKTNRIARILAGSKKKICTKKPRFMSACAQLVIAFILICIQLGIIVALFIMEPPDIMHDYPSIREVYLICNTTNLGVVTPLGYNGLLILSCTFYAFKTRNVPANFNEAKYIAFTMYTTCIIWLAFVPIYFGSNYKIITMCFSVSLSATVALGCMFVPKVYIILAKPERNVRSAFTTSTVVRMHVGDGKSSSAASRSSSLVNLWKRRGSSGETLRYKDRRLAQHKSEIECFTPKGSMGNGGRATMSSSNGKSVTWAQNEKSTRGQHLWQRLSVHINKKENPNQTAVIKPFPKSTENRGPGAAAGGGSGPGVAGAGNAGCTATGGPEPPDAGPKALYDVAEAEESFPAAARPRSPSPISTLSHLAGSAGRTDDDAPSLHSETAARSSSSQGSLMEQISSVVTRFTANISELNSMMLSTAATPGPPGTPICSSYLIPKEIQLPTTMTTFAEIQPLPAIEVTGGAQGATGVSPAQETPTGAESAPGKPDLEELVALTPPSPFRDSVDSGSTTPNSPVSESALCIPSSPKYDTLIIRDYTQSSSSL
Chain of rat mGlu5 (P31424 21-1203): as above

IC50 (mGlu5 [1]; [14]): > 10000 nM
Structure (SMILES): N#Cc1cnc(Nc2nc3ccccc3o2)nc1-c1cccs1 [18ee]

IC50 (mGlu5 [1]; [14]): 62 ± 10 nM
Structure (SMILES): COc1ccccc1-c1nc(Nc2nc3ccccc3o2)ncc1C#N [18g]

Stability in liver microsomes [2]: Enhanced stability relative to 13 | inhibition of binding (adenosine A3 receptor): 73% | bound to mouse plasma [4]: 99.4% | Stability in liver microsomes [5]: Enhanced stability relative to 13 | IC50 (mGlu5 [1]; [14]): 91 ± 22 nM | Brain AUC [8]: 1006 ng·h/g | Plasma AUC [8]: 224 ng·h/mL | Brain [ ] ([8]; 0.5 h): 136 ng/mL | Brain:Plasma ratio ([8]; 0.5 h): 4.3 | Plasma [ ] ([8]; 0.5 h): 31.8 ng/mL | average brain concentration ([8]; 30 minutes): 0.41 µM | Brain [ ] ([8]; 1 h): 283 ng/mL | Brain:Plasma ratio ([8]; 1 h): 4.4 | Plasma [ ] ([8]; 1 h): 64.7 ng/mL | brain concentration ([8]; 1 hour post dose): 850 nM | Brain [ ] ([8]; 3 h): 193 ng/mL | Brain:Plasma ratio ([8]; 3 h): 4.3 | Plasma [ ] ([8]; 3 h): 45.4 ng/mL | Brain [ ] ([8]; 6 h): 68 ng/mL | Brain:Plasma ratio ([8]; 6 h): 7.4 | Plasma [ ] ([8]; 6 h): 9.2 ng/mL | brain to plasma ratio ([8]; exposure ratio, to 1): more than 4 | bound to mouse brain homogenates [10]: 99.5% | Activity against other mGlu receptors (mGlu1–4 and mGlu6–8): no observable activity
Structure (SMILES): N#Cc1cnc(Nc2nc3ccccc3o2)nc1-c1ccc(F)cc1 [18k]
Effect on glutamate concentration response curve (mGlu5 [3]): induced a rightward shift in the glutamate concentration response curve (CRC) and reduced the maximal effect of glutamate | Inhibition of marble burying (mice [6]; 56.6 mg/kg i.p. (highest dose), P < 0.05 vs. vehicle): Significant inhibition of marble burying | Sedation (mice [6]): No sedation was observed | Efficacy in OSS (C57Bl/6J mice [7]; both 30 and 56.6 mg/kg doses i.p., P < 0.05 vs. vehicle): significant efficacy | Progressive ratio responding for OSS stimuli (C57Bl/6J mice [7]; i.p., dose response): dose dependently reduced progressive ratio responding for OSS stimuli | Effect on responding for a food reinforcer (C57Bl/6J mice [7]; i.p., food control): no significant effects | Effect on ERK1/2 phosphorylation response to glutamate (rat mGlu5): blocked the effect of glutamate in a concentration dependent manner | Exposure in plasma and brain [9]: no exposure above detectable limits in either plasma or brain | Inhibition of radioligand binding in 68-target panel [11]: inhibition of more than 50% of radioligand binding was observed only in the adenosine A3 receptor assay

IC50 (mGlu5 [1]; [14]): > 30000 nM
Structure (SMILES): N#Cc1cnc(Nc2nc3ccccc3o2)nc1-c1ccc(C(F)(F)F)cc1 [18m]

IC50 (mGlu5 [1]; [14]): 6580 ± 1670 nM
Structure (SMILES): CCOc1ccccc1-c1nc(Nc2nc3ccccc3o2)ncc1C#N [18r]

IC50 (mGlu5 [1]; [14]): 2580 ± 1170 nM
Structure (SMILES): N#Cc1cnc(Nc2nc3ccccc3o2)nc1-c1ccc(F)c(F)c1 [18t]

IC50 (mGlu5 [1]; [14]): 375 ± 90 nM
Structure (SMILES): N#Cc1cnc(Nc2nc3ccccc3o2)nc1-c1ccc(Cl)cc1F [18y]

IC50 (mGlu5 [1]; [14]): 217 ± 10 nM
Structure (SMILES): COc1cc(F)ccc1-c1nc(Nc2nc3ccccc3o2)ncc1C#N [18z]

Continued, compound first:

Structure (SMILES): Cc1cccc(C#Cc2ccccc2)n1 [MPEP]
Efficacy in marble burying model (mice [12]): effective

Structure (SMILES): Cc1nc(C#Cc2cccnc2)cs1 [MTEP, reference compound]
Inhibition of marble burying (mice [6]; 15 mg/kg i.p., positive control): Robust inhibition of marble burying | Sedation (mice [6]): No sedation was observed

Structure (SMILES): OCCN1CCN(CC/C=C2/c3ccccc3Sc3ccc(C(F)(F)F)cc32)CC1 [cis-flupenthixol]
Responding for OSS stimuli (C57Bl/6J mice [13]): increased responding for OSS stimuli

Structure (SMILES): N#Cc1cnc(Nc2nc3ccccc3o2)nc1-c1ccccc1 [compound 13]
IC50 (mGlu5 [1]; [14]): 89 ± 32 nM | IC50 (mGlu5 [1]; original batch of virtual screen hit (ChemDiv), 10-point CRC): 75 nM

Structure (SMILES): CN1CC(=O)NC1=NC(=O)Nc1cccc(Cl)c1 [fenobam]
Efficacy in marble burying model (mice [12]): effective
